Assay [1] deals with Strep-tagged Mdc1–FHA domain (amino acids 1–154). Nature of the assay: SILAC pull-down of Mdc1–FHA interaction partners, −IR versus +IR. The assay is classed as binding, human. The following applies: 10 Gy IR. The method, boiled down:
(§1)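 U2OS cells stably carry a doxycycline-inducible, C-terminally Strep-tagged FHA domain (aa 1–154) or empty plasmid. They are SILAC-labelled (Lys0/Arg0, Lys4/Arg6, Lys8/Arg10) in dialyzed FBS, induced 16 h, then given 10 Gy IR for 30 min. Lysis in pH 7.5 Tris/NP-40 buffer with phosphatase and protease inhibitors, Strep-Tactin capture, pooled eluates on 4–20% SDS-PAGE, in-gel trypsin digestion. Analysis by nano-LC Orbitrap Velos MS and MaxQuant (FDR <1%). Read-out is normalized log2 SILAC ratios; 1:1:1 ratios count as background binders.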

For assay [2], the system named is Mdc1–FHA WT and T4A mutant domains. Nature of the assay: SILAC pull-down, wild-type versus T4A Mdc1–FHA domain after IR. It is filed as binding, human. Conditions: IR-treated cells. The method, boiled down:
as §1

The subject of assay [3] is Mdc1–FHA domain. The assay is described as follows: Detection of proposed partners in Mdc1–FHA pull-down / co-immunoprecipitation. The assay is classed as binding, human. Conditions: for detection in fraction pulled down by Mdc1–FHA domain: mass spectrometry; for detection by western blot in Mdc1–FHA pull-down / co-IP: U2OS, 10 Gy IR or untreated. Background: Immunoblotting shows a protein as a band on a membrane.

Assay [4] concerns immunoprecipitated human ATM. Nature of the assay: In vitro ATM kinase assay of recombinant Mdc1 fragments. It is filed as biochemical. Conditions: 0.5 mM ATP, γ-[32P]ATP, 30 min at 30°C, autoradiography.
Assay [5] relates to Myc-tagged Mdc1 (1–800). Nature of the assay: Co-immunoprecipitation of Flag- and Myc-tagged Mdc1. It is filed as cell-based, human. Conditions: transiently transfected 293T cells, anti-Flag IP, anti-Myc immunoblot. In a few lines: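 Human Mdc1 residues 1–800, C-terminally tagged with HA/FLAG or Myc, in a pcDNA3.1(+) vector. HEK 293T cells grown in D-MEM with 10% FCS and streptomycin/penicillin (100 U/ml). Transfected with FuGene 6 or calcium phosphate. Immunoprecipitation on anti-FLAG M2 affinity gel; Myc-tagged partner detected by immunoblot with rabbit polyclonal c-Myc antibody.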

The subject of assay [6] is Mdc1 Thr-4 / Thr-98 phosphorylation. Nature of the assay: MS quantitation of Mdc1–FHA phosphorylation site occupancy. The assay is classed as cell-based, human.

Turning to DNA damage binding protein 1 [DDB1], the “decrease of interaction with the MDC1–FHA domain in the presence of DNA damage” value in assay [1] is listed as greater than 2.5 fold.
On the same count and under the same terms, then “DDB1- and Cul4-associated factor 1 [DCAF1]”, with greater than 2.5 fold.
With “MDC1: endogenous Mdc1 as interaction partner of its own FHA domain”, the “interaction with wild-type compared to T4A FHA domain (in words)” value in assay [2] is reported as “interacts with the wild-type fragment”.
As to “ATM: ataxia telangiectasia-mutated kinase”, in assay [3], the “detection in fraction pulled down by Mdc1–FHA domain” value is “could not detect peptides” and the “detection by western blot in Mdc1–FHA pull-down / co-IP” value is on record as “unable to detect”.
Taken in the same sequence, the figures for Chk2: DNA damage kinase were “could not detect peptides” and “unable to detect”.

B1: M-1: GST-fusion Mdc1 fragment M-1 (amino acids 1–124) (protein, UniProt Q14676 1-124, looked up, fragment)
chain: MEDTQAIDWDVEEEEETEQSSESLRCNVEPVGRLHIFSGAHGPEKDFPLHLGKNVVGRMPDCSVALPFPSISKQHAEIEILAWDKAPILRDCGSLNGTQILRPPKVLSPGVSHRLRDQELILFA
modifications: GST fusion
Take B1: in assay [4], the “phosphorylation by ATM in vitro” value is “ATM only phosphorylated fragment M-1 (amino acids 1–124) and fragment M-4 (amino acids 531–770)”.

B2: M-1 T4A: M-1 point mutation altering Thr-4 to Ala (protein, UniProt Q14676 1-124, looked up, variant T4A)
chain: MEDAQAIDWDVEEEEETEQSSESLRCNVEPVGRLHIFSGAHGPEKDFPLHLGKNVVGRMPDCSVALPFPSISKQHAEIEILAWDKAPILRDCGSLNGTQILRPPKVLSPGVSHRLRDQELILFA
modifications: GST fusion
As for B2, in assay [4], the “phosphorylation by ATM in vitro” value is “could no longer be phosphorylated by ATM in vitro”.

B3: Mdc1 (1–800) R58A: FHA domain R58A mutant of Mdc1 (1–800) (protein, UniProt Q14676 1-800, looked up, variant R58A)
chain: MEDTQAIDWDVEEEEETEQSSESLRCNVEPVGRLHIFSGAHGPEKDFPLHLGKNVVGAMPDCSVALPFPSISKQHAEIEILAWDKAPILRDCGSLNGTQILRPPKVLSPGVSHRLRDQELILFADLLCQYHRLDVSLPFVSRGPLTVEETPRVQGETQPQRLLLAEDSEEEVDFLSERRMVKKSRTTSSSVIVPESDEEGHSPVLGGLGPPFAFNLNSDTDVEEGQQPATEEASSAARRGATVEAKQSEAEVVTEIQLEKDQPLVKERDNDTKVKRGAGNGVVPAGVILERSQPPGEDSDTDVDDDSRPPGRPAEVHLERAQPFGFIDSDTDAEEERIPATPVVIPMKKRKIFHGVGTRGPGAPGLAHLQESQAGSDTDVEEGKAPQAVPLEKSQASMVINSDTDDEEEVSAALTLAHLKESQPAIWNRDAEEDMPQRVVLLQRSQTTTERDSDTDVEEEELPVENREAVLKDHTKIRALVRAHSEKDQPPFGDSDDSVEADKSSPGIHLERSQASTTVDINTQVEKEVPPGSAIIHIKKHQVSVEGTNQTDVKAVGGPAKLLVVSLEEAWPLHGDCETDAEEGTSLTASVVADVRKSQLPAEGDAGAEWAAAVLKQERAHEVGAQGGPPVAQVEQDLPISRENLTDLVVDTDTLGESTQPQREGAQVPTGREREQHVGGTKDSEDNYGDSEDLDLQATQCFLENQGLEAVQSMEDEPTQAFMLTPPQELGPSHCSFQTTGTLDEPWEVLATQPFCLRESEDSETQPFDTHLEAYGPCLSPPRAIPGDQHPESPVHTEPM
Regarding B3, the “interaction of Flag-tagged with Myc-tagged Mdc1 (1–800)” value (“interaction of Flag-tagged” below) in assay [5] was “significant reduction of the interaction”.

B4: Mdc1 (1–800) T4A: T4A mutant of Mdc1 (1–800) (protein, UniProt Q14676 1-800, looked up, variant T4A)
chain: MEDAQAIDWDVEEEEETEQSSESLRCNVEPVGRLHIFSGAHGPEKDFPLHLGKNVVGRMPDCSVALPFPSISKQHAEIEILAWDKAPILRDCGSLNGTQILRPPKVLSPGVSHRLRDQELILFADLLCQYHRLDVSLPFVSRGPLTVEETPRVQGETQPQRLLLAEDSEEEVDFLSERRMVKKSRTTSSSVIVPESDEEGHSPVLGGLGPPFAFNLNSDTDVEEGQQPATEEASSAARRGATVEAKQSEAEVVTEIQLEKDQPLVKERDNDTKVKRGAGNGVVPAGVILERSQPPGEDSDTDVDDDSRPPGRPAEVHLERAQPFGFIDSDTDAEEERIPATPVVIPMKKRKIFHGVGTRGPGAPGLAHLQESQAGSDTDVEEGKAPQAVPLEKSQASMVINSDTDDEEEVSAALTLAHLKESQPAIWNRDAEEDMPQRVVLLQRSQTTTERDSDTDVEEEELPVENREAVLKDHTKIRALVRAHSEKDQPPFGDSDDSVEADKSSPGIHLERSQASTTVDINTQVEKEVPPGSAIIHIKKHQVSVEGTNQTDVKAVGGPAKLLVVSLEEAWPLHGDCETDAEEGTSLTASVVADVRKSQLPAEGDAGAEWAAAVLKQERAHEVGAQGGPPVAQVEQDLPISRENLTDLVVDTDTLGESTQPQREGAQVPTGREREQHVGGTKDSEDNYGDSEDLDLQATQCFLENQGLEAVQSMEDEPTQAFMLTPPQELGPSHCSFQTTGTLDEPWEVLATQPFCLRESEDSETQPFDTHLEAYGPCLSPPRAIPGDQHPESPVHTEPM
As for B4, the “interaction of Flag-tagged” value in assay [5] is recorded as “significant reduction of the interaction”.

B5: Mdc1 (1–800) concomitant mutation of both the FHA domain and Thr-4: T4A/R58A mutant of Mdc1 (1–800) (protein, UniProt Q14676 1-800, looked up, variant T4A R58A)
chain: MEDAQAIDWDVEEEEETEQSSESLRCNVEPVGRLHIFSGAHGPEKDFPLHLGKNVVGAMPDCSVALPFPSISKQHAEIEILAWDKAPILRDCGSLNGTQILRPPKVLSPGVSHRLRDQELILFADLLCQYHRLDVSLPFVSRGPLTVEETPRVQGETQPQRLLLAEDSEEEVDFLSERRMVKKSRTTSSSVIVPESDEEGHSPVLGGLGPPFAFNLNSDTDVEEGQQPATEEASSAARRGATVEAKQSEAEVVTEIQLEKDQPLVKERDNDTKVKRGAGNGVVPAGVILERSQPPGEDSDTDVDDDSRPPGRPAEVHLERAQPFGFIDSDTDAEEERIPATPVVIPMKKRKIFHGVGTRGPGAPGLAHLQESQAGSDTDVEEGKAPQAVPLEKSQASMVINSDTDDEEEVSAALTLAHLKESQPAIWNRDAEEDMPQRVVLLQRSQTTTERDSDTDVEEEELPVENREAVLKDHTKIRALVRAHSEKDQPPFGDSDDSVEADKSSPGIHLERSQASTTVDINTQVEKEVPPGSAIIHIKKHQVSVEGTNQTDVKAVGGPAKLLVVSLEEAWPLHGDCETDAEEGTSLTASVVADVRKSQLPAEGDAGAEWAAAVLKQERAHEVGAQGGPPVAQVEQDLPISRENLTDLVVDTDTLGESTQPQREGAQVPTGREREQHVGGTKDSEDNYGDSEDLDLQATQCFLENQGLEAVQSMEDEPTQAFMLTPPQELGPSHCSFQTTGTLDEPWEVLATQPFCLRESEDSETQPFDTHLEAYGPCLSPPRAIPGDQHPESPVHTEPM
With B5, the “interaction of Flag-tagged” value in assay [5] was “complete loss of binding”.

B6: M-4: GST-fusion Mdc1 fragment M-4 (amino acids 531–770) (protein, UniProt Q14676 531-770, looked up, fragment)
chain: PGSAIIHIKKHQVSVEGTNQTDVKAVGGPAKLLVVSLEEAWPLHGDCETDAEEGTSLTASVVADVRKSQLPAEGDAGAEWAAAVLKQERAHEVGAQGGPPVAQVEQDLPISRENLTDLVVDTDTLGESTQPQREGAQVPTGREREQHVGGTKDSEDNYGDSEDLDLQATQCFLENQGLEAVQSMEDEPTQAFMLTPPQELGPSHCSFQTTGTLDEPWEVLATQPFCLRESEDSETQPFDT
modifications: GST fusion
Regarding B6, the “phosphorylation by ATM in vitro” value in assay [4] was “ATM only phosphorylated fragment M-1 (amino acids 1–124) and fragment M-4 (amino acids 531–770)”.

B7: Mdc1-FHA domain: C-terminally Strep-tagged Mdc1-FHA domain (amino acids 1–154) (protein)
chain: NVEPVGRLHIFSGAHGPEKDFPLHLGKNVVGRMPDCSVALPFPSISKQHAEIEILAWDKAPILRDCGSLNGTQILRPPKVLSPGVSHRLRDQELILFADLLCQYHRLDVSLP
modifications: left off: GST, end not stated, cleaved
Regarding B7, the Thr-98 phosphorylation result in assay [6] (MS of tryptic peptide) was “no phosphorylated form was evident”. The “occupancy rate of phosphorylated Thr-4, after irradiation” value in assay [6] (SILAC and extracted ion chromatogram quantitation, after irradiation) is recorded as 61.5%. In assay [6] (SILAC and extracted ion chromatogram quantitation, not irradiated), the “occupancy rate of phosphorylated Thr-4, before irradiation” value is on record as 18.6%.

B8: Rad51: repair protein (protein)
chain: MAMQMQLEANADTSVEEESFGPQPISRLEQCGINANDVKKLEEAGFHTVEAVAYAPKKELINIKGISEAKADKILAEAAKLVPMGFTTATEFHQRRSEIIQITTGSKELDKLLQGGIETGSITEMFGEFRTGKTQICHTLAVTCQLPIDRGGGEGKAMYIDTEGTFRPERLLAVAERYGLSGSDVLDNVAYARAFNTDHQTQLLYQASAMMVESRYALLIVDSATALYRTDYSGRGELSARQMHLARFLRMLLRLADEFGVAVVITNQVVAQVDGAAMFAADPKKPIGGNIIAHASTTRLYLRKGRGETRICKIYDSPCLPEAEAMFAINADGVGDAKD
On to B8, for which the “detection in fraction pulled down by Mdc1–FHA domain” value in assay [3] is “could not detect peptides”.

The values above are taken from publication PMC3351161 (Nucleic Acids Research, 2012).
